ChEMBL document CHEMBL4330109, “Parallel synthesis of a bis-triazoles library as psammaplin A analogues: A new wave of antibiofilm compounds?” (Bioorg Med Chem Lett, 2019)

What was measured:
Paracoccus sp. [1] = assay: Anti-biofilm activity against Paracoccus sp. 4M6 assessed as inhibition of bacterial adhesion incubated for 15 hrs at 20 degC by Syto 61 dye based fluorimetric assay; assay type: functional, organism-based
In short: (§1)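 Biofilm formation (adhesion) of the marine strains was measured with the Syto 61 fluorophore, using a method adapted from Leroy et al. Compounds were first screened at 200 µM, and the value is % adhesion at that concentration. EC50 values were derived from the same assay.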

Pseudoalteromonas ulvae [2] = assay: Anti-biofilm activity against Pseudoalteromonas ulvae TC14 assessed as bacterial adhesion at 200 uM incubated for 15 hrs at 20 degC by Syto 61 dye based fluorescence assay relative to control; assay type: functional; in short: as §1
Paracoccus sp. [3] = assay: Anti-biofilm activity against Paracoccus sp. 4M6 assessed as bacterial adhesion at 200 uM incubated for 15 hrs at 20 degC by Syto 61 dye based fluorimetric assay relative to control; assay type: functional; in short: as §1
[4] = system: Pseudoalteromonas lipolytica; assay: Anti-biofilm activity against Pseudoalteromonas lipolytica TC8 assessed as inhibition of bacterial adhesion incubated for 15 hrs at 20 degC by Syto 61 dye based fluorimetric assay; assay type: functional, organism-based; in short: as §1
[5] = system: Pseudoalteromonas lipolytica; assay: Anti-biofilm activity against Pseudoalteromonas lipolytica TC8 assessed as bacterial adhesion at 200 uM incubated for 15 hrs at 20 degC by Syto 61 dye based fluorimetric assay relative to control; assay type: functional; in short: as §1
Pseudoalteromonas ulvae [6] = assay: Anti-biofilm activity against Pseudoalteromonas ulvae TC14 assessed as inhibition of bacterial adhesion incubated for 15 hrs at 20 degC by Syto 61 dye based fluorescence assay; assay type: functional, organism-based; in short: as §1
Paracoccus sp. [7] = assay: Growth inhibition of Paracoccus sp. 4M6 at 5 uM measured every hr for 6 hrs by turbidimetric method; assay type: organism-based; conditions: in vivo
In short: (§2)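 Bacterial growth of TC14, TC8 and 4M6 was followed with test compounds at 100 µM. Ampicillin at 5 µM served as the reference antibiotic.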

Pseudoalteromonas ulvae [8] = assay: Growth inhibition of Pseudoalteromonas ulvae TC14 at 5 uM measured every hr for 6 hrs by turbidimetric method; assay type: organism-based; conditions: in vivo; in short: as §2
[9] = system: Pseudoalteromonas lipolytica; assay: Effect on cell viability of Pseudoalteromonas lipolytica TC8 at 5 uM measured after 6 hrs by resazurin dye based fluorescence assay; assay type: organism-based
In short: (§3)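 Viability was scored with resazurin, following the same protocol as the Syto 61 antiadhesion assay. Compounds were tested at 5, 10, 20, 50, 100 and 200 µM on each strain, and the 5 and 100 µM points are the ones reported.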

Paracoccus sp. [10] = assay: Effect on cell viability of Paracoccus sp. 4M6 at 5 uM measured after 6 hrs by resazurin dye based fluorescence assay; assay type: organism-based; in short: as §3
[11] = system: Pseudoalteromonas lipolytica; assay: Growth inhibition of Pseudoalteromonas lipolytica TC8 at 5 uM measured every hr for 6 hrs by turbidimetric method; assay type: organism-based; conditions: in vivo; in short: as §2
Pseudoalteromonas ulvae [12] = assay: Effect on cell viability of Pseudoalteromonas ulvae TC14 at 5 uM measured after 6 hrs by resazurin dye based fluorescence assay; assay type: organism-based; in short: as §3
Pseudoalteromonas ulvae [13] = assay: Effect on cell viability of Pseudoalteromonas ulvae TC14 at 100 uM measured after 6 hrs by resazurin dye based fluorescence assay; assay type: organism-based; in short: as §3
Paracoccus sp. [14] = assay: Effect on cell viability of Paracoccus sp. 4M6 at 100 uM measured after 6 hrs by resazurin dye based fluorescence assay; assay type: organism-based; in short: as §3
Paracoccus sp. [15] = assay: Growth inhibition of Paracoccus sp. 4M6 at 100 uM measured every hr for 6 hrs by turbidimetric method; assay type: organism-based; conditions: in vivo; in short: as §2
[16] = system: Pseudoalteromonas lipolytica; assay: Growth inhibition of Pseudoalteromonas lipolytica TC8 at 100 uM measured every hr for 6 hrs by turbidimetric method; assay type: organism-based; conditions: in vivo; in short: as §2
[17] = system: Pseudoalteromonas lipolytica; assay: Effect on cell viability of Pseudoalteromonas lipolytica TC8 at 100 uM measured after 6 hrs by resazurin dye based fluorescence assay; assay type: organism-based; in short: as §3
Pseudoalteromonas ulvae [18] = assay: Growth inhibition of Pseudoalteromonas ulvae TC14 at 100 uM measured every hr for 6 hrs by turbidimetric method; assay type: organism-based; conditions: in vivo; in short: as §2
[19] = Paracoccus sp. (in: a-proteobacteria), 4M6, 15 h
[20] = Pseudoalteromonas lipolytica, TC8, 15 h
[21] = Pseudoalteromonas ulvae, TC14, 15 h

| Molecule | EC50 (Paracoccus sp. [1]; [19]) [µM] | Activity (Pseudoalteromonas ulvae [2]) [%] | Activity (Paracoccus sp. [3]) [%] | EC50 [4, 20] [µM] | Activity [5] [%] | EC50 (Pseudoalteromonas ulvae [6]; [21]) [µM] | further results |
| --- | --- | --- | --- | --- | --- | --- | --- |
| CN(C)CCOc1ccc(CCn2cc(CNCc3cn(CCc4ccc(OCCN(C)C)c(Br)c4)nn3)nn2)cc1Br | > 200 | 40.9 | 51.8 |  |  |  |  |
| CN(C)CCCOc1ccc(CCn2cc(CCCCCCc3cn(CCc4ccc(OCCCN(C)C)c(Br)c4)nn3)nn2)cc1Br | > 200 | 71 | 84.7 | > 200 | 72.3 | > 200 |  |
| Oc1ccc(CCn2cc(-c3cccc(-c4cn(CCc5ccc(O)c(Br)c5)nn4)c3)nn2)cc1Br | > 200 | 56.8 | 61.5 | > 200 | 66.5 | > 200 |  |
| COc1ccc(CCn2cc(CNCc3cn(CCc4ccc(OC)c(Br)c4)nn3)nn2)cc1Br | 194 |  | 46.3 |  |  |  |  |
| CN(C)CCOc1ccc(CCn2cc(CCCc3cn(CCc4ccc(OCCN(C)C)c(Br)c4)nn3)nn2)cc1Br | > 200 |  | 51.5 | > 200 | 57 | > 200 |  |
| COc1ccc(CCn2cc(CCCCc3cn(CCc4ccc(OC)c(Br)c4)nn3)nn2)cc1Br | > 200 |  | 50.9 | > 200 |  | > 200 |  |
| Oc1ccc(CCn2cc(COCc3cn(CCc4ccc(O)c(Br)c4)nn3)nn2)cc1Br | 198 | 40.3 | 47.8 |  | 50.3 |  |  |
| CN(C)CCOc1ccc(CCn2cc(COCc3cn(CCc4ccc(OCCN(C)C)c(Br)c4)nn3)nn2)cc1Br | 146 |  | 40.4 |  |  | 91.8 |  |
| Oc1ccc(CCn2cc(CNCc3cn(CCc4ccc(O)c(Br)c4)nn3)nn2)cc1Br | 88.3 |  | 27.9 | 80.3 |  | 59.9 |  |
| CN(C)CCCOc1ccc(CCn2cc(CCCCc3cn(CCc4ccc(OCCCN(C)C)c(Br)c4)nn3)nn2)cc1Br | > 200 | 66.5 | 80.7 | > 200 | 89.2 | > 200 |  |
| CN(C)CCCOc1ccc(CCn2cc(CNCc3cn(CCc4ccc(OCCCN(C)C)c(Br)c4)nn3)nn2)cc1Br | > 200 | 45 | 56.3 |  |  | > 200 |  |
| tributyltin-oxide |  |  |  |  |  |  | EC50 [4]: 7 µM; EC50 (Paracoccus sp. [1]): 4 µM; EC50 (Pseudoalteromonas ulvae [6]): 0.7 µM |
| Oc1ccc(CCn2cc(CCCCc3cn(CCc4ccc(O)c(Br)c4)nn3)nn2)cc1Br | > 200 |  | 52.4 | > 200 |  | > 200 |  |
| CN(C)CCOc1ccc(CCn2cc(-c3cccc(-c4cn(CCc5ccc(OCCN(C)C)c(Br)c5)nn4)c3)nn2)cc1Br | > 200 | 62.2 | 66.9 | > 200 | 65.1 | > 200 |  |
| CC1(C)S[C@@H]2[C@H](NC(=O)[C@H](N)c3ccccc3)C(=O)N2[C@H]1C(=O)O [AMPICILLIN] |  |  |  |  |  |  | growth inhibition (GI) (Paracoccus sp. [7]): Toxic; growth inhibition (GI) (Pseudoalteromonas ulvae [8]): Toxic; Activity [9]: Toxic; Activity (Paracoccus sp. [10]): Toxic; growth inhibition (GI) [11]: Toxic; Activity (Pseudoalteromonas ulvae [12]): Toxic |
| Oc1ccc(CCn2cc(CCCCCCc3cn(CCc4ccc(O)c(Br)c4)nn3)nn2)cc1Br | > 200 | 61.7 | 78.1 | > 200 | 75 | > 200 |  |
| COc1ccc(CCn2cc(COCc3cn(CCc4ccc(OC)c(Br)c4)nn3)nn2)cc1Br | 164 | 38.5 | 44.9 |  | 42.8 |  |  |
| COc1ccc(CCn2cc(CCCc3cn(CCc4ccc(OC)c(Br)c4)nn3)nn2)cc1Br | > 200 |  | 49.2 | > 200 | 50 | > 200 |  |
| CN(C)CCOc1ccc(CCn2cc(CCCCc3cn(CCc4ccc(OCCN(C)C)c(Br)c4)nn3)nn2)cc1Br | > 200 |  | 57.4 | > 200 | 58.5 | > 200 |  |
| CN(C)CCCOc1ccc(CCn2cc(-c3ccc(-c4cn(CCc5ccc(OCCCN(C)C)c(Br)c5)nn4)cc3)nn2)cc1Br | 3.5 | 0.6 | 5.1 | 15 | 5.3 | 0.4 | Activity (Pseudoalteromonas ulvae [13]): Toxic; Activity (Paracoccus sp. [14]): Toxic; growth inhibition (GI) (Paracoccus sp. [15]): Toxic; Activity [9]: Non-Toxic; growth inhibition (GI) [16]: Toxic; Activity [17]: Toxic; Activity (Paracoccus sp. [10]): Non-Toxic; growth inhibition (GI) (Pseudoalteromonas ulvae [18]): Toxic; Activity (Pseudoalteromonas ulvae [12]): Non-Toxic |
| CN(C)CCOc1ccc(CCn2cc(CCCCCCc3cn(CCc4ccc(OCCN(C)C)c(Br)c4)nn3)nn2)cc1Br | > 200 |  | 59.5 | > 200 | 54.4 | > 200 |  |
| CN(C)CCCOc1ccc(CCn2cc(COCc3cn(CCc4ccc(OCCCN(C)C)c(Br)c4)nn3)nn2)cc1Br | > 200 |  | 53.7 | > 200 |  |  |  |
| CN(C)CCOc1ccc(CCn2cc(-c3ccc(-c4cn(CCc5ccc(OCCN(C)C)c(Br)c5)nn4)cc3)nn2)cc1Br | 5.1 | 0 | 10.1 | 5.1 | 14.6 | 0.9 | Activity (Pseudoalteromonas ulvae [13]): Toxic; Activity (Paracoccus sp. [14]): Toxic; growth inhibition (GI) (Paracoccus sp. [15]): Toxic; Activity [9]: Non-Toxic; growth inhibition (GI) [16]: Toxic; Activity [17]: Toxic; Activity (Paracoccus sp. [10]): Non-Toxic; growth inhibition (GI) (Pseudoalteromonas ulvae [18]): Toxic; Activity (Pseudoalteromonas ulvae [12]): Non-Toxic |
| Oc1ccc(CCn2cc(-c3ccc(-c4cn(CCc5ccc(O)c(Br)c5)nn4)cc3)nn2)cc1Br | 59.9 | 31.1 | 31.8 | > 200 |  | 40.9 |  |
| CN(C)CCCOc1ccc(CCn2cc(-c3cccc(-c4cn(CCc5ccc(OCCCN(C)C)c(Br)c5)nn4)c3)nn2)cc1Br | > 200 | 65.3 | 78.1 | > 200 | 71.6 | > 200 |  |
| Oc1ccc(CCn2cc(CCCc3cn(CCc4ccc(O)c(Br)c4)nn3)nn2)cc1Br | > 200 | 53.1 | 83.4 | > 200 | 63.5 | > 200 |  |
| COc1ccc(CCn2cc(-c3cccc(-c4cn(CCc5ccc(OC)c(Br)c5)nn4)c3)nn2)cc1Br | > 200 | 74.1 | 76.2 | > 200 | 101.1 | > 200 |  |
| COc1ccc(CCn2cc(CCCCCCc3cn(CCc4ccc(OC)c(Br)c4)nn3)nn2)cc1Br | > 200 | 62.7 | 69.2 | > 200 | 78.3 | > 200 |  |
| CN(C)CCCOc1ccc(CCn2cc(CCCc3cn(CCc4ccc(OCCCN(C)C)c(Br)c4)nn3)nn2)cc1Br | > 200 |  | 77.2 | > 200 |  | > 200 |  |
